Here are results for 98 molecules from ChEMBL document CHEMBL4513216, “Probing the Open Global Health Chemical Diversity Library for Multistage-Active Starting Points for Next-Generation Antimalarials” (ACS Infect Dis, 2020).

This data set can be described thus: Toxicity liver stage against HepG2, at 10uM. On the set-up: test concentration 10 uM, cell line HepG2-A16-CD81EGFP. Conditions: human, HepG2-A16-CD81EGFP cells; read-out: INHIBITION
It is filed as cell-based. Put shortly: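 Uninfected HepG2-A16-CD81EGFP cells, 3 × 10^3 per well, 1536-well, plated on prespotted compound at 10 μM final, parasite-free screening media added to match infected plates; puromycin 10 μM positive, DMSO 0.5% negative; run in parallel with 48 h PbLuc assay at 37 °C, 5% CO2; viability by CellTiter-Glo luminescence, normalized to controls.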
For `CC(C)(C)CN1Cc2cc3c(cc2NCCC1=O)OCO3`, the cytotoxicity at 10 µM was -84.3%. Consider `COC(=O)COn1c(OC)nc2ccccc2c1=O`, for which the cytotoxicity at 10 µM was -4.73%. Regarding `COc1ncnc2c1CCN(C(=O)Cc1cccc(F)c1)CC2`, the cytotoxicity at 10 µM was 3.88%. Regarding `CC(C)Nc1ccc2c(c1)C1(CCOCC1)C(=O)N2c1ccsc1`, the cytotoxicity at 10 µM was 11%. For `CCN1CCOCC2(CCCN(c3nncs3)C2)C1` (stereo not drawn), the cytotoxicity at 10 µM was found to be 8.28%.

Regarding `CCc1ccc(C(=O)N2CCCn3nnc(Cn4cccn4)c3C2)cc1`, the cytotoxicity at 10 µM amounted to 7.8%. Turning to `CC(C)COc1ccc(C2SCC(=O)Nc3c2c(=O)[nH]n3C(C)C)cc1` (stereo not drawn), the cytotoxicity at 10 µM came out at 8.74%. Turning to `O=S(=O)(Nc1ccc(Oc2ccc3c(c2)OCO3)cc1)N1CCCCC1`, the cytotoxicity at 10 µM was -29.3%. As to `COC(=O)C1CCN(C(=O)c2nnc3ccc(Cl)cc3n2)CC1`, the cytotoxicity at 10 µM is 12.3%. Consider `COCCNC(=O)c1cc(C(C)C)nc(N2CCCCC2)n1`, for which the cytotoxicity at 10 µM was 9.04%. For `CC(C)c1cc(C(=O)NCCCN(C)C)nc(N2CCCC2)n1`, the cytotoxicity at 10 µM is 8.49%. For the molecule `Cc1ccccc1OC1CCN(CC(=O)Nc2c(C)nn(C)c2C)CC1`, the cytotoxicity at 10 µM is 0.919%. `Fc1cccc(Oc2nccnc2C2CCN(C3CCOCC3)CC2)c1`: the cytotoxicity at 10 µM came out at 6.62%. With `Cc1cc(C(=O)N2Cc3ccccc3OC3(CCOCC3)C2)nc(N)n1`, the cytotoxicity at 10 µM is -0.928%. Take `COCCNC(=O)N1CCSC2(CCCCC2)C1`: the cytotoxicity at 10 µM stood at 2.07%. Next, `Cc1nc(C)c(C(=O)N2CCc3cc(F)ccc3C2C)o1` (stereo not drawn): 10.5%; `CN(Cc1ccc(F)cc1F)Cc1cc2c(cc1Br)OCCO2`: -111%.

Regarding `O=C(O)c1ccn(-c2cccc(NC(=O)c3ccccc3Cl)c2)n1`, the cytotoxicity at 10 µM was -139%.

Turning to `Cc1cccc(C)c1NC(=O)c1cc(S(N)(=O)=O)c(C)o1`, the cytotoxicity at 10 µM was -4.27%.

For the molecule `COC(=O)CC1CN(Cc2ccn(-c3ccc(F)cc3)n2)CCO1` (stereo not drawn), the cytotoxicity at 10 µM was -7.83%.

As for `COC(=O)C(C)N(Cc1cc(C)on1)C1CC1` (stereo not drawn), the cytotoxicity at 10 µM worked out at 0.91%. Take `CCS(=O)(=O)N1CCc2c(cccc2NCc2nc(C)c(C)o2)C1`: the cytotoxicity at 10 µM was -46.9%. For the molecule `COCc1nc(C(=O)NS(=O)(=O)c2ccc(OC)c(C)c2)cs1`, the cytotoxicity at 10 µM turned out to be 1.06%.

For the molecule `CN(CCCNC(=O)c1ccccc1F)CC(F)(F)F`, the cytotoxicity at 10 µM is -9.25%. `Cc1ccoc1CNCc1nnc2n1CC(C(F)(F)F)CC2` (stereo not drawn): the cytotoxicity at 10 µM is 14.3%. `Clc1cccc(CNC2CCN(CCc3ccncc3)CC2)c1`: the cytotoxicity at 10 µM is -5.62%. Next, `COc1cc(CN(C)C(=O)NCCNC(=O)C2CC2)ccc1SC`: -3.73%; `CC(NCc1ccco1)c1nnc2n1CCCC2` (stereo not drawn): -2.34%; `CC(Sc1nnnn1C1CCOCC1)C(F)(F)F` (stereo not drawn): 11.5%. To `CCc1ncc2c(n1)CN(Cc1nc3c(F)cccc3[nH]1)CC2` belongs 19%; to `OC(COCc1ccccc1)CSc1nnc(C2CC2)n1C1CC1` (stereo not drawn), 4.93%. For the molecule `CN(Cc1cnn(C)c1)S(=O)(=O)N1CCCC1c1ccco1` (stereo not drawn), the cytotoxicity at 10 µM was -5.78%.

For `Cc1ccccc1-c1noc(CNc2ccc(F)cc2OCCO)n1`, the cytotoxicity at 10 µM is -41.7%.

Regarding `O=C(CCCc1nc(C2CC2)no1)N1CCCC(c2ccn[nH]2)C1` (stereo not drawn), the cytotoxicity at 10 µM worked out at 12%. Next, `COc1cc2c(c(OC)c1OC)CCN(CCn1cncn1)CC2`: 11.5%; `CCc1cnc(CCNC(=O)N2CCCC(c3ncc[nH]3)C2)s1` (stereo not drawn): -4.15%.

Take `CN(CCNC(=O)Nc1ccn(C)n1)Cc1ccc(F)cc1`: the cytotoxicity at 10 µM is 8.16%. Next, `Cc1cc(C(=O)NCCN2CCCCC2C)nn1C(C)(C)C` (stereo not drawn): 1.57%; `Cc1cc(NC(=O)N(CCC#N)CCCN(C)C)ccc1F`: -57.7%.

Turning to `Cn1nnc2c1CCN(S(C)(=O)=O)C2COCc1ccccc1` (stereo not drawn), the cytotoxicity at 10 µM was -100%. With `COc1cc(-c2cnnc(NCCSC)n2)cc(OC)c1OC`, the cytotoxicity at 10 µM amounted to 3.98%.

With `COc1ncccc1-c1cc(C(N)=O)ccn1`, the cytotoxicity at 10 µM is 7.81%. With `COC(=O)[C@@H]1CCCN1C(=O)c1cn(C/C=C/c2ccccc2)nn1`, the cytotoxicity at 10 µM stood at 3.61%. Take `O=C1NC2(CCN(CCc3ccccc3)CC2)CC1c1ccccc1` (stereo not drawn): the cytotoxicity at 10 µM is -48.6%. For `O=C(Nc1ccccc1N1CCOC1=O)N1CCSCC1`, the cytotoxicity at 10 µM worked out at 3.15%. On to `CCc1nnc(CN(C)C(=O)C(CC)n2c(CC)nc3ccccc32)o1` (stereo not drawn), for which the cytotoxicity at 10 µM is -4.27%.

In the case of `CC(C)c1noc(-c2ccc(NCCCN3CCCC(O)C3)nc2)n1` (stereo not drawn), the cytotoxicity at 10 µM is -6.87%. Consider `c1ccc(CCCN2CCCN(c3ncnc4[nH]ccc34)CC2)cc1`, for which the cytotoxicity at 10 µM is -5.86%. On to `CN(C)Cc1ccccc1CN(C)c1ncnc2[nH]ccc12`, for which the cytotoxicity at 10 µM was determined as 8.11%. Regarding `CC(=O)c1cc(CN2C[C@@H](NS(=O)(=O)N(C)C)[C@H](C(C)C)C2)cs1`, the cytotoxicity at 10 µM was -7.79%. Take `OCC1(O)CCCN(Cc2ccccc2OCCc2ccccc2)CC1` (stereo not drawn): the cytotoxicity at 10 µM is -45.4%.

Turning to `CCC(=O)c1ccc(OCC(=O)NCC2CC(CC)=NO2)cc1` (stereo not drawn), the cytotoxicity at 10 µM is -41.7%.

On to `COc1cc(-c2cc(C3CCOC3)c(C#N)c(N)n2)ccc1O` (stereo not drawn), for which the cytotoxicity at 10 µM was -0.412%. As for `CCOc1ccc(-n2nc(C)c(CC(C)=O)c2C)cc1C(N)=O`, the cytotoxicity at 10 µM worked out at 7.09%. Next, `CCNC(=O)C1CCN(c2cc(CC)nc3ccnn23)C1` (stereo not drawn): -8.24%. Consider `CCc1ccc(CN(C/C=C/c2ccccc2)CCOC)nc1`, for which the cytotoxicity at 10 µM was determined as 10.2%. On to `O=C(CCCc1cn[nH]c1)N1C[C@@H](CN2CCCCCC2)[C@@H](CO)C1`, for which the cytotoxicity at 10 µM came out at 1.52%. Regarding `COc1ccc(C(C(=O)O)N(C)CCN2CCCC2)c(C)c1` (stereo not drawn), the cytotoxicity at 10 µM was 3.41%. Next, `COCCCC1CCCCN1C(=O)c1ccc(SCCO)cc1` (stereo not drawn): -50%. For `COc1ccc(-n2cccn2)c(CN2CCC3(CCNCC3)C2)c1`, the cytotoxicity at 10 µM was determined as 0.0652%.

Turning to `CC(C1CCN(Cc2c(Cl)cncc2Cl)CC1)N1CCOCC1` (stereo not drawn), the cytotoxicity at 10 µM was -8.68%. Consider `CNc1ccnc(NCC(=O)Nc2cc(C)ccc2OC)n1`, for which the cytotoxicity at 10 µM was -2.9%.

With `COc1cccc(Cl)c1C(C(=O)O)N(C)Cc1nnc(C)o1` (stereo not drawn), the cytotoxicity at 10 µM was -23.4%. With `COc1ccccc1N1CCN(C(=O)Cn2nc(C)cc2C)CC1(C)C`, the cytotoxicity at 10 µM is 9.62%. On to `CC(C)c1nccc(CN2CCC(c3nc4ccccc4n3C)CC2)n1`, for which the cytotoxicity at 10 µM was 7.23%.

As for `Fc1ccc(-c2noc3c2CN(CC2CC2)CC3)cc1F`, the cytotoxicity at 10 µM was -6.39%. For the molecule `CC(COc1ccccc1)NS(C)(=O)=O` (stereo not drawn), the cytotoxicity at 10 µM is -4.05%. Next, `O=C(COCC1CCCO1)N1CCCN(Cc2ccccc2F)CC1` (stereo not drawn): 2.86%; `CN(C)CCN1CC(C(=O)N(C)Cc2cc3cc(F)ccc3[nH]2)CC1=O` (stereo not drawn): -1.03%. Next, `Cc1ccc(NC(=O)CNC(C)Cc2ccsc2)cc1F` (stereo not drawn): 9.17%. Regarding `CSCCNC(=O)c1ccc(OC2CCN(CC(C)(C)C)CC2)c(Cl)c1`, the cytotoxicity at 10 µM is -10.9%. To `Cc1nccn1-c1cccc(C2CCCN2S(=O)(=O)N(C)C)n1` (stereo not drawn) belongs 3.44%. Take `O=C1CN(c2ccc(CNC(=O)NCCO)cc2)CCN1`: the cytotoxicity at 10 µM was -2.38%.

In the case of `CCn1cc(CN2CCCN(C(=O)CCn3cc(C)cn3)CC2)cn1`, the cytotoxicity at 10 µM is -2.11%.

For `Cc1ccc(C(=O)NCC(O)c2cccc(F)c2)c(=O)[nH]1` (stereo not drawn), the cytotoxicity at 10 µM was -2.83%. Turning to `Cc1ccc(C)c(S(=O)(=O)NC(=O)c2ccc(C)[nH]c2=O)c1`, the cytotoxicity at 10 µM is -1.07%. For the molecule `N#CCCNC(=O)CN1CC(n2cccn2)C1`, the cytotoxicity at 10 µM is -7.29%.

With `CCn1ccnc1CN1CCN(CCOc2ccc(C#N)cc2)CC1`, the cytotoxicity at 10 µM is -3.75%. As for `CCc1cnc(CN(C)C2CCN(CC(=O)Nc3nccs3)C2)o1` (stereo not drawn), the cytotoxicity at 10 µM is -18.7%. Turning to `CN(C(=O)Cc1ccccc1F)C1CCN(c2ccccn2)CC1`, the cytotoxicity at 10 µM was -0.644%.

Turning to `Cn1cnc2c1CCN(CCS(=O)(=O)c1ccc(Cl)cc1)C2`, the cytotoxicity at 10 µM was -6.67%. As for `CC(C)c1cc(NC(=O)CN2CCCC2c2noc(C(C)C)n2)on1` (stereo not drawn), the cytotoxicity at 10 µM was -3.84%. Next, `O=C(Cc1ccccc1F)N1CCN(Cc2noc(C3CC3)n2)CC1`: -2.21%; `COc1ccc(COCC(O)CNC(=O)c2ccc(C)c(F)c2)cc1` (stereo not drawn): -0.584%; `CC(CNC(=O)c1ccc(=O)[nH]n1)N1CCc2ccccc21` (stereo not drawn): -8.93%. Next, `Cc1ccc(NC2CCN(C(=O)COCC(F)(F)F)CC2)nn1`: 6.38%.

For the molecule `Cc1ccc(NC(=O)N(C)Cc2cnn(C)c2)cc1OCC(F)F`, the cytotoxicity at 10 µM is -0.243%. Consider `Fc1cccc(CN2CCC(c3cc4ncccc4cn3)CC2)c1F`, for which the cytotoxicity at 10 µM is -7.62%.

For `Fc1ccccc1Cn1c(C2CCNCC2)cc2cccnc21`, the cytotoxicity at 10 µM stood at 1.25%.

Regarding `Cc1nc2sccn2c1CNC1(c2ccccc2F)CCCC1`, the cytotoxicity at 10 µM came to 11.3%. As for `CCc1ccc(CN(CCCn2ccnc2)Cc2ccc(C)s2)o1`, the cytotoxicity at 10 µM was 3.86%.

Turning to `O=C1COC2(CCN(Cc3ccoc3)CC2)CN1c1ccsc1`, the cytotoxicity at 10 µM is 3.09%. In the case of `CCn1nnc2c1C(COCCN(C)C)CN(S(=O)(=O)CC)C2` (stereo not drawn), the cytotoxicity at 10 µM was -4.38%. Turning to `CN(C)C(=O)C1CN(Cc2ccsc2)Cc2ccnn2C1` (stereo not drawn), the cytotoxicity at 10 µM is -6.75%. On to `COc1cc(N2C[C@H]3CCN(CCN4CCCC4)C[C@H]3C2)ncn1`, for which the cytotoxicity at 10 µM was 12%. As to `Cc1cnc(N2CCC[C@@H]3CN(CC(=O)N(C)C)C[C@@H]32)nc1`, the cytotoxicity at 10 µM is 11.4%. `COc1ccc(CN2CCC3(CC2)CCN(CC2CC2)C3=O)cc1`: the cytotoxicity at 10 µM came to 8.18%. Next, `CN(C)C(=O)N1CCC2(CCCN(Cc3cnn(C)c3)C2)C1` (stereo not drawn): 4.91%.
